From ChEMBL document CHEMBL2384923, “Design, synthesis and antimicrobial activities evaluation of Schiff base derived from secnidazole derivatives as potential FabH inhibitors” (Bioorg Med Chem, 2013)
pIC50: −log10 of the molar value. Converted amounts (≈) assume the structure as drawn.

Legend:
Pseudomonas aeruginosa = assay: Antimicrobial activity against Pseudomonas aeruginosa ATCC 27853 after 24 hrs by two fold serial dilution method; assay type: functional; conditions: ATCC 27853, 24 h
Outline: (§1)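 Tested per NCCLS by two-fold serial dilution in nutrient broth. The inoculum came from 24 h cultures on nutrient agar at 37 ± 1 °C and was adjusted with sterile saline to 1 ×10^4-105 CFU. […] Tubes were incubated at 37 ± 1 °C, and MIC was read visually after 24 h. Kanamycin and DDCP served as standards.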

Staphylococcus aureus = assay: Antimicrobial activity against Staphylococcus aureus ATCC 6538 after 24 hrs by two fold serial dilution method; assay type: functional; conditions: ATCC 6538, 24 h; outline: as §1
Bacillus subtilis = assay: Antimicrobial activity against Bacillus subtilis ATCC 530 after 24 hrs by two fold serial dilution method; assay type: functional; conditions: ATCC 530, 24 h; outline: as §1
[1] = Inhibition of Escherichia coli N-terminal His-tagged full length FabH expressed in Escherichia coli BL21 (DE3) using [3H]acetyl-CoA as substrate assessed as incorporation of [3H] signal into product after 25 mins by liquid scintillation counting analysis
Outline: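 His-tagged FabH was purified on Ni-NTA. Holo-ACP was made from apo-ACP with ACPS and CoA. The 20 µL reaction held pH 7.0 sodium phosphate (20 mM), 0.5 mM DTT, 0.25 mM MgCl₂, 2.5 µM holo-ACP and 1 nM FabH, preincubated 1 min. The reaction started with a 2 µL mix of 25 µM acetyl-CoA and 0.75 µCi [³H]acetyl-CoA and ran 25 min. It was stopped with ice-cold TCA, and the washed pellet was counted. Inhibitors were added from DMSO stock, ≤2% DMSO final, and IC50 was determined.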

Escherichia coli = assay: Antimicrobial activity against Escherichia coli ATCC 25922 after 24 hrs by two fold serial dilution method; assay type: functional; conditions: ATCC 25922, 24 h; outline: as §1

SMILES	MIC (Pseudomonas aeruginosa) [µg/mL]	MIC (Staphylococcus aureus) [µg/mL]	MIC (Bacillus subtilis) [µg/mL]	pIC50 [1]	MIC (Escherichia coli) [µg/mL]
COc1ccc(/C=N/NC(=O)Cn2c([N+](=O)[O-])cnc2C)cc1	6.25 (≈ 19.7 µM)	12.5 (≈ 39.4 µM)	6.25 (≈ 19.7 µM)	5.35	6.25 (≈ 19.7 µM)
Cc1ncc([N+](=O)[O-])n1CC(=O)N/N=C/c1ccc(O)cc1	> 100	> 100	> 100		50 (≈ 165 µM)
Cc1ccc(/C=N/NC(=O)Cn2c([N+](=O)[O-])cnc2C)cc1	6.25 (≈ 20.7 µM)	12.5 (≈ 41.5 µM)	25 (≈ 83 µM)	5.21	6.25 (≈ 20.7 µM)
Cc1ncc([N+](=O)[O-])n1CC(=O)N/N=C/c1cccc(Br)c1	50 (≈ 137 µM)	> 100	> 100		25 (≈ 68.3 µM)
Cc1ncc([N+](=O)[O-])n1CC(=O)N/N=C/c1cccc(Cl)c1	50 (≈ 155 µM)	50 (≈ 155 µM)	50 (≈ 155 µM)		25 (≈ 77.7 µM)
Cc1ncc([N+](=O)[O-])n1CC(=O)N/N=C/c1cccc([N+](=O)[O-])c1	50 (≈ 150 µM)	50 (≈ 150 µM)	> 100		25 (≈ 75.2 µM)
COc1cccc(/C=N/NC(=O)Cn2c([N+](=O)[O-])cnc2C)c1	50 (≈ 158 µM)	25 (≈ 78.8 µM)	50 (≈ 158 µM)		25 (≈ 78.8 µM)
COc1ccccc1/C=N/NC(=O)Cn1c([N+](=O)[O-])cnc1C	50 (≈ 158 µM)	> 100	> 100	4.37	50 (≈ 158 µM)
Cc1ncc([N+](=O)[O-])n1CC(=O)N/N=C/c1ccc(F)cc1F	50 (≈ 155 µM)	25 (≈ 77.3 µM)	50 (≈ 155 µM)		50 (≈ 155 µM)
COc1ccc(/C=N/NC(=O)Cn2c([N+](=O)[O-])cnc2C)cc1OC	12.5 (≈ 36 µM)	12.5 (≈ 36 µM)	25 (≈ 72 µM)	5.06	12.5 (≈ 36 µM)
Cc1ncc([N+](=O)[O-])n1CC(=O)N/N=C/c1ccc(Cl)cc1	50 (≈ 155 µM)	> 100	> 100		50 (≈ 155 µM)
Cc1ncc([N+](=O)[O-])n1CC(=O)N/N=C/c1ccc(F)cc1	> 100	> 100	> 100	4.23	> 100
NC[C@H]1O[C@H](O[C@H]2[C@H](O)[C@@H](O[C@H]3O[C@H](CO)[C@@H](O)[C@H](N)[C@H]3O)[C@H](N)C[C@@H]2N)[C@H](O)[C@@H](O)[C@@H]1O [KANAMYCIN]	3.13 (≈ 6.46 µM)	1.56 (≈ 3.22 µM)	1.56 (≈ 3.22 µM)		3.13 (≈ 6.46 µM)

Continued, values first:

MIC (Pseudomonas aeruginosa) [µg/mL]	MIC (Staphylococcus aureus) [µg/mL]	MIC (Bacillus subtilis) [µg/mL]	pIC50 [1]	MIC (Escherichia coli) [µg/mL]	SMILES
25 (≈ 75.2 µM)	25 (≈ 75.2 µM)	50 (≈ 150 µM)		25 (≈ 75.2 µM)	Cc1ncc([N+](=O)[O-])n1CC(=O)N/N=C/c1ccc([N+](=O)[O-])cc1
12.5 (≈ 37.8 µM)	25 (≈ 75.7 µM)	12.5 (≈ 37.8 µM)	4.80	12.5 (≈ 37.8 µM)	Cc1ncc([N+](=O)[O-])n1CC(=O)N/N=C/c1ccc(N(C)C)cc1
50 (≈ 164 µM)	25 (≈ 81.9 µM)	25 (≈ 81.9 µM)		50 (≈ 164 µM)	Cc1ncc([N+](=O)[O-])n1CC(=O)N/N=C/c1cccc(F)c1
> 100	50 (≈ 155 µM)	50 (≈ 155 µM)		> 100	Cc1ncc([N+](=O)[O-])n1CC(=O)N/N=C/c1ccccc1Cl
> 100	> 100	> 100	4.32	> 100	Cc1ncc([N+](=O)[O-])n1CC(=O)N/N=C/c1ccccc1F
25 (≈ 75.2 µM)	12.5 (≈ 37.6 µM)	12.5 (≈ 37.6 µM)	4.70	25 (≈ 75.2 µM)	Cc1ncc([N+](=O)[O-])n1CC(=O)N/N=C/c1ccccc1[N+](=O)[O-]
6.25 (≈ 19 µM)	3.13 (≈ 9.5 µM)	3.13 (≈ 9.5 µM)	5.64	3.13 (≈ 9.5 µM)	Cc1cc(/C=N/NC(=O)Cn2c([N+](=O)[O-])cnc2C)cc(C)c1C
12.5 (≈ 34.1 µM)	25 (≈ 68.3 µM)	25 (≈ 68.3 µM)		25 (≈ 68.3 µM)	Cc1ncc([N+](=O)[O-])n1CC(=O)N/N=C/c1ccc(Br)cc1
